PMC4293705 (ChemPlusChem, 2012)
Values joined by “and” are separate entries in the source; they are usually repeats but may differ in a detail not shown here. Identical values can stand only once. Like-named read-outs stand apart in the source and are kept apart here. Marks after values point to notes of the source that are not given here.

What was measured:
[1] = reported value; cited from earlier work
[2] = system: HUVEC; experiment: Matrigel assay, HUVEC capillary-tube formation; type: cell-based, human; details: 16 h; for effect on HUVEC capillary tube formation versus control: 10^−6 to 10^−5 M
In short: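 Forty thousand HUVECs seeded on Matrigel in M199 with 10 % FBS containing test compound (10−5 to 10−6 M) and incubated 16 h. Capillary network length quantified by image analysis of micrographs. Untreated cells as control; genistein 30 μg mL−1 (inhibitor) and EGF 50 ng mL−1 (activator) as references. At least three separate experiments; mean ± SEM; ANOVA and Student's test.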

[3] = system: MDA-MB-231 cells; experiment: BrdU assay, MDA-MB-231 cell proliferation; type: cell-based; details: 48 h; for effect on MDA-MB-231 cell proliferation: 10^−8 to 10^−5 M
In short: (§1)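 HUVECs grown on 0.2 % gelatin in M199 with 20 % FBS and ECGS, passages 2–5. HUVEC seeded at 2 × 10^4 and MDA-MB-231 at 1.5 × 10^4 cells/well, in triplicate. Next day, G1-synchronised 24 h in serum-free phenol-red-free medium. Test compound (10−8–10−5 M) given in 10 % FBS for 48 h. BrdU (0.01 mM final) added for 2–24 h; OD read at 450/595 nm. Values background-subtracted and normalised to untreated controls.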

[4] = system: HUVEC; experiment: BrdU assay, HUVEC proliferation; type: cell-based, human; details: 48 h; for effect on HUVEC proliferation: 10^−8 to 10^−5 M
In short: as §1

[5] = type: physicochemical; details: I = 0.1 M (KCl), T = 298 K, H2O/DMSO v/v 30:70; for Log β 1 1–3 (stability constant of Fe^III complex): 5a value by potentiometric and spectrophotometric titrations; for Log β 1 1–2 (stability constant of Fe^III complex): potentiometric and spectrophotometric titrations
In short: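 Performed in H2O/DMSO 30:70 v/v […], I = 0.1 (KCl), 25 °C under argon. Ligand at 10−4–10−5 M with EDTA-standardised FeCl3 at metal:ligand ratios 1:3, 1:2 and 1:1. Potentiometric and spectrophotometric titrations covered pH 1–13. For spectrophotometry, acidified FeIII–ligand solutions were titrated with KOH to pH 6.5, recording UV-visible spectra after each addition at 25.0 °C. pKw 17.16.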

[6] = system: human hepatocarcinoma HepaRG cells; experiment: SDH activity; type: cell-based
[7] = system: MDA-MB-231 cells; experiment: BrdU assay, MDA-MB-231 cell survival; type: cell-based; details: 48 h; for effect on MDA-MB-231 cell survival: 10^−8 to 10^−5 M
In short: (§2)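 Survival version of the BrdU kit assay. HUVEC (2 × 10^4/well) in 1 % FBS; MDA-MB-231 (1.5 × 10^4/well) in 0 % FBS; triplicate wells. After 24 h serum-free phenol-red-free synchronisation, cells exposed 48 h to test compound at 10−8–10−5 M. BrdU (0.01 mM final) added, re-incubated 2–24 h, OD at 450 and 595 nm. Normalised to untreated controls after background subtraction.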

[8] = reported in the literature; cited from earlier work
[9] = system: HUVEC; experiment: BrdU assay, HUVEC survival; type: cell-based, human; details: 48 h; for effect on HUVEC survival: 10^−8 to 10^−5 M
In short: as §2

[10] = Protonation constants by potentiometric titration in H2O/DMSO; type: physicochemical; details: for pKa: H2O/DMSO (v/v 30:70) solution
In short: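 Ligand (10−4–10−5 M, from DMSO solutions) titrated in H2O/DMSO 30:70 v/v at I = 0.1 (KCl), 25 °C, under argon. Automated titration with carbonate-free KOH standardised against potassium hydrogen phthalate. Read on a glass electrode with Ag/AgCl reference; 120–150 points per titration; pKw 17.16. Constants from nonlinear least-squares refinement of the potentiometric data.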

[11] = system: human hepatocarcinoma HepaRG cells; experiment: Extracellular LDH leakage; type: cell-based; details: 72 h; for % LDH/control with Fe^III 20 μM / % LDH/control without Fe^III: cell supernatant
[12] = system: HUVEC; experiment: Wound-healing assay, HUVEC migration; type: cell-based, human; details: 16 h; for effect on HUVEC migration versus control: 10^−6 to 10^−5 M
In short: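 HUVECs (4 × 10^5/well) plated on 0.2 % gelatin; wound made after 24 h on the confluent layer. Cells then treated 16 h with test compound (10−5 to 10−6 M) in phenol-red-free M199 with 10 % FBS and photographed at 16 h. Genistein 30 μg mL−1 and EGF 50 ng mL−1 as references. At least three experiments; mean ± SEM; ANOVA/Student's test.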

[13] = log D determination by micro-HPLC; type: physicochemical; details: for log D: pH 7, n-octanol/phosphate buffer, HPLC
[14] = system: HepaRG cells
[15] = I = 0.1 M (KCl), T = 298 K, H2O/DMSO v/v 30:70
[16] = read-out: SDH, IC50 without Fe^III, HepaRG cells, 72 h treatment, MTT assay

Structure (SMILES)	effect on HUVEC capillary tube formation versus control [2]	effect on MDA-MB-231 cell proliferation [3]	effect on HUVEC proliferation [4]	Log β 1 2–6 (stability constant of Fe^III complex) [5]	Log β 1 1–3 (stability constant of Fe^III complex) [5]	Log β 1 1–2 (stability constant of Fe^III complex) [5]	effect on MDA-MB-231 cell survival [7]	effect on HUVEC survival [9]	Log β 0 1–1 (overall protonation constant) [10, 15]	Log β 0 1–2 (overall protonation constant) [10, 15]	Log β 0 1–3 (overall protonation constant) [10, 15]	% LDH/control with Fe^III 20 μM ([11]; compound 10 μM) [%]	% LDH/control without Fe^III ([11]; compound 10 μM)	% LDH/control with Fe^III 20 μM ([11]; compound 100 μM) [%]	% LDH/control without Fe^III ([11]; compound 100 μM) [%]	effect on HUVEC migration versus control [12]	IC50 [6, 16] [µM]	log D [13]	pKa1 [10, 15]	pKa2 [10, 15]	other results
O=C(O)c1ccc(-n2nc(-c3ccccc3O)nc2-c2ccccc2O)cc1 [ICL670, deferasirox, reference compound]	did not show any effect	did not show any effect	did not show any effect	−20.35(8)	−6.48(9)	−1.06(9) ^[c]	did not show any effect	did not show any effect	−5.56(5)	−16.55(7)	−29.53(7)	80 ±5	87 ±7%	88 ±1	101 ±13	did not show any effect					log D [1]: −0.1; Log β 1 2–5 (stability constant of Fe^III complex) [5]: −13.72(9); IC50 ([6]; Homo sapiens, HepaRG, 72 h, read-out: SDH, IC50 with Fe^III 20 μM): 61 ± 7 µM; IC50 ([6]; Homo sapiens, HepaRG, 72 h, read-out: SDH, IC50 without Fe^III): 11 ± 4 µM; pFe [8]: 23.5; pKa ([10]; pKa1, I = 0.1 M (KCl), T = 298 K, H2O/DMSO v/v 30:70): 5.56; pKa ([10]; pKa2, I = 0.1 M (KCl), T = 298 K, H2O/DMSO v/v 30:70): 11; pKa ([10]; pKa3, I = 0.1 M (KCl), T = 298 K, H2O/DMSO v/v 30:70): 13
O=C(CCOCCOc1c2cccc1Cc1cccc(c1O)Cc1cccc(c1O)Cc1cccc(c1O)C2)Nc1ccc(-n2nc(-c3ccccc3O)nc2-c2ccccc2O)cc1 [5a, 25-{1-[2-(2-{4-[3,5-Bis-(2-hydroxyphenyl)-1,2,4-triazol-1-yl]phenyl}carbamoylethoxy)ethoxy]}-26,27,28-trihydroxycalix[4]arene]				−19.23(8)	−1.74(1) ^[c]				−6.67(2)	−17.12(2)	−29.63(2)	67 ±6	105% and 105 ±11%	187 ±5	200 ±15		6 ± 1	4.59 (±0.06)	6.67	10.45	decrease of HUVEC ability to form capillary tubes versus control ([2]; 10^−5 M): 48%; decrease of HUVEC ability to form capillary tubes versus control ([2]; 10^−6 M): 42%; decrease of MDA-MB-231 cell proliferation versus control ([3]; 10^−5 M): 73%; decrease of MDA-MB-231 cell proliferation versus control ([3]; 10^−6 M): 62%; decrease of MDA-MB-231 cell proliferation versus control ([3]; 10^−7 M): 33%; reduction of HUVEC proliferation versus control ([4]; 10^−5 M): 74%; reduction of HUVEC proliferation versus control ([4]; 10^−6 M): 51%; reduction of HUVEC proliferation versus control ([4]; 10^−7 M): 46%; concentrations at which the compound is cytostatic ([6]; HepaRG cells, 72 h, deduced from dose–effect curves): lower than 10 μM; SDH value relative to the control ([6]; compound 10 μM, HepaRG cells, 72 h): 6%; decrease of MDA-MB-231 survival versus control ([7]; 10^−5 M): 58%; decrease of MDA-MB-231 survival versus control ([7]; 10^−6 M): 51%; decrease of HUVEC survival versus control ([9]; 10^−5 M): 65%; decrease of HUVEC survival versus control ([9]; 10^−6 M): 56%; decrease of HUVEC survival versus control ([9]; 10^−7 M): 28%; pKa3 [10, 15]: 12.51; concentrations inducing a cytotoxic effect (membrane damage, LDH leakage) ([11]; deduced from dose–effect curves): higher than 10 μM; reduction of HUVEC migration versus control ([12]; 10^−5 M): 59%; reduction of HUVEC migration versus control ([12]; 10^−6 M): 51%; membrane diffusion / presence in intracellular medium after cell lysis [14]: found in the intracellular medium
O=C(CCOCCOc1c2cccc1Cc1cccc(c1O)Cc1cccc(c1OCCOCCC(=O)Nc1ccc(-n3nc(-c4ccccc4O)nc3-c3ccccc3O)cc1)Cc1cccc(c1O)C2)Nc1ccc(-n2nc(-c3ccccc3O)nc2-c2ccccc2O)cc1 [5b, 25,27-Bis-{1-[2-(2-{4-[3,5-bis(2-hydroxyphenyl)-1,2,4-triazol-1-yl]-phenyl}carbamoylethoxy)ethoxy]}-26,28-dihydroxycalix[4]arene]	did not show any effect	did not show any effect	did not show any effect		−5.08(6)	−2.35(8) ^[c]	did not show any effect	did not show any effect	−9.88(3)	−21.11(3)	−33.21(3)	91 ±11	76 ±4%	69 ±6	103 ±2	did not show any effect	90 ± 7	3.49 (±0.05)	9.88	11.23	reduction of the lipophilicity in comparison with 5a ([13]; from log D at pH 7): about 12 fold; Log β 0 1–4 (overall protonation constant) [10, 15]: −46.38(6); Log β 0 1–5 (overall protonation constant) [10, 15]: −59.85(4); pKa3 [10, 15]: 12.10; pKa4 [10, 15]: 13.17; pKa5 [10, 15]: 13.47; membrane diffusion / presence in intracellular medium after cell lysis [14]: found in the intracellular medium
Oc1c2cccc1Cc1cccc(c1O)Cc1cccc(c1O)Cc1cccc(c1O)C2 [compound 6, calix[4]arene]																					pKa (easily deprotonated site of the calix[4]arene core) ([10]; acid–base properties in solution): 4.6
